High-throughput results: PubChem, several laboratories
Rows were chosen to be rich in hits. Some 1.6% of all compounds tested hit in one or more screens of this group.
SR-BI HDL uptake – mouse SR-BI HDL lipid transfer inhibition. inhibition, % at 12.5 µM. ldlA[mSR-BI] CHO cells, DiI-HDL uptake fluorescence, 3 h. 0.96% of 320,000 active;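 active means mean replicate inhibition of at least 70% and a set share of replicates each scoring 70 or more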;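 further: 0% = median of neutral control wells and 100% = median of positive control wells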
Target sequence (Q61009 whole entry, looked up): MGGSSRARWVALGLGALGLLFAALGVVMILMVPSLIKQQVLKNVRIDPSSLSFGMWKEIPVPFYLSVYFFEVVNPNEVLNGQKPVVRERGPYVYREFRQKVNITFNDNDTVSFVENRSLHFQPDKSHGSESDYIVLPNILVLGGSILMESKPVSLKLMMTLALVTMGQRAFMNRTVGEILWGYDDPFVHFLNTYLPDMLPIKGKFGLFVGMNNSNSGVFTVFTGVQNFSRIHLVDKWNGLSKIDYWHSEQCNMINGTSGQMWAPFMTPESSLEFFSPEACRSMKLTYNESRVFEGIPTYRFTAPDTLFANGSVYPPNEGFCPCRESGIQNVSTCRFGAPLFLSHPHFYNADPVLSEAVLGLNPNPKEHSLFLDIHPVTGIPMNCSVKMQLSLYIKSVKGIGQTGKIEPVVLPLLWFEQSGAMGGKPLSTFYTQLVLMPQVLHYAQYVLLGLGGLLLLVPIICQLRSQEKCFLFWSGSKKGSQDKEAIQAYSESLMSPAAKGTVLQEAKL
SR-BI DiI-HDL act – activators of SR-BI mediated HDL lipid uptake. CHO ldlA[mSR-BI] cells, DiI-HDL uptake fluorescence, 3 h; 100 = double the neutral-control signal. activation, % at 12.5 µM. 0.096% of 320,000 active;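 active means mean replicate activation of at least 60% and every replicate at or above 60%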;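 further: 0% = median plate neutral-control signal and 100% = twice that signal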
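Test system: SR-BI-overexpressing, LDLR-lacking CHO cells. Measured by: DiI fluorescence, bottom read. Medium: Ham's F12 with 0.5% BSA, HEPES 25 mM, pH 7.4. Timing: 3 h uptake period with compound, 37 °C.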
H9c2 TAG inh – inhibitors of triacylglycerol accumulation. inhibition, % at 12.5 µM. H9c2 cells, Nile Red lipid (TAG) fluorescence; cells loaded with 200 µM oleic acid. 0.66% of 230,000 active;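 active means pattern-corrected inhibition of lipid staining of at least 50% with the nuclear-stain viability signal not falling by more than 50%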;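 further: 0% = DMSO wells and 100% = triacsin C control wells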
Bfl-1 A1 inh – inhibitors of the anti-apoptotic protein A1, read as caspase activation; 0.066% of 330,000 active; AID 2462; MEF A1-2A-BIM cells, Caspase-Glo 3/7 luminescence, 3 h; percent of clofoctol response, vehicle zero; caspase activation, % (concentration not given with the values);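 active means over half of replicate activation scores above 10%, or exactly half above 10 with the replicate mean above 10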
Vif imaging – inhibitors of HIV Vif; HEK293T cells, Vif self-association by quenched fluorescence, imaging, 24 h; inhibition, % at 7.49 µM; 0.35% of 340,000 active; AID 602346; in the data active means inhibition above about 50%, passing the limit was not always enough
* = called active by the depositor; · = no result given; + = active, no number.

SMILES	SR-BI HDL uptake	SR-BI DiI-HDL act	H9c2 TAG inh	Bfl-1 A1 inh	Vif imaging
O=C(N/N=C/c1ccc([N+](=O)[O-])o1)c1cc(-c2ccncc2)nc2ccccc12	41.4	-41.4	·	-0.3	-8.7
Cc1cc(C)nc(S/C=C/C(=O)c2ccccc2F)n1	-3.8	3.8	75.1*	1.2	7.8
CC(C)(C)OC(=O)C[C@H]1C/C=C\C[C@H](CC(=O)N[C@H](CO)Cc2ccccc2)C(=O)N2CCC[C@@H]2COC1=O	-9.5	9.5	9.8	0.1	-7.1
CCSc1ccc(-c2nn(-c3ccccc3)cc2/C=C(/C#N)C(=O)NC)cc1	7.0	-7.0	·	8.3*	-4.6
COc1cc2c(cc1NC(=O)c1cc(-c3cccnc3)nc3ccc(C)cc13)oc1ccccc12	78.3*	-78.3	·	0.2	3.8
CC1C(=O)C(C)C(c2cc(Cl)ccc2O)NC1c1cc(Cl)ccc1O (configuration not stated)	85.6*	-85.6	·	0.7	-5.1
O=C(O)c1cc([N+](=O)[O-])ccc1N1CCCCC1	-55.2	55.2	·	0.4	-6.7
Cc1cc(-c2n[nH]c(=S)n2Cc2ccco2)nn1C	-15.6	15.6	·	0.0	0.2
CCCN(CC(=O)Nc1ccccc1OC)C(=O)c1ccc(COc2ccccc2)o1	25.2	-25.2	-13.0	1.0	1.9
COc1cc2ccccc2cc1C(=O)OCC(=O)N(CC(C)C)c1c(N)n(Cc2ccccc2)c(=O)[nH]c1=O	79.7*	-79.7	17.3	0.9	4.7
CN1C(C)(C)CC(O)(C(=O)O)CC1(C)C	·	·	·	·	-0.9
CCn1cc(CN2CCCC(C(=O)Nc3cccc(-c4cc5ccccc5[nH]4)c3)C2)c(C)n1 (configuration not stated)	35.9	-35.9	13.0	-0.4	53.2*
CC(=O)Oc1cc2c(cc1Cl)C(c1cccs1)CC1(CC(C)(C)NC(=S)N1)O2 (configuration not stated)	75.2*	-75.2	·	0.9	7.3
COc1ccc(OC)c(CN2CCN(C(=O)c3cccc(S(=O)(=O)Nc4ccccc4OC)c3)CC2)c1	76.9*	-76.9	11.6	0.2	0.9
CN(Cc1ccccc1)C(=O)c1cccc(NC(=O)Cc2ccc(NC(=O)C3CCCN(C(=O)C4CCCCC4)C3)cc2)c1 (configuration not stated)	74.8*	-74.8	-6.5	·	-6.4
CCCc1nnc(NC(=O)CS(=O)(=O)c2ccc(C)cc2)s1	-0.7	0.7	·	-0.7	-3.2
COc1cc2c(cc1NC(=O)c1cc(-c3ccncc3)nc3ccccc13)oc1ccccc12	82.9*	-82.9	·	0.6	7.5
COC(=O)c1sc2nc3c(cc2c1N)COC(C)(C)C3	-170.5	170.5*	·	1.0	-3.2
COc1ccc(Br)cc1S(=O)(=O)NCCN1CCOCC1	2.8	-2.8	0.1	1.1	0.6
C/C(=N\O)c1ccc(Cl)c(Cl)c1	·	·	·	-1.2	·
Cc1cc(NC(=O)/C(C#N)=C/c2ccco2)n(-c2ccccc2)n1	31.9	-31.9	·	0.2	1.5
Cc1c(Cl)ccc2c(C(=O)NCCN3CCCCC3)cc(-c3ccccn3)nc12	15.4	-15.4	42.5	0.1	-3.0
Cc1c(C)c2ccc(OC(C)C(=O)NCCCN3CCOCC3)c(C)c2oc1=O (configuration not stated)	1.6	-1.6	·	-0.4	7.6
CC(C)CN(C(=O)COC(=O)CSc1ccccc1)c1c(N)n(Cc2ccccc2)c(=O)[nH]c1=O	-7.1	7.1	-14.9	1.5	50.3*
COc1ccc(/C=N/NC(=O)c2cc3c(ccc4ccccc43)o2)c(OC)c1	82.3*	-82.3	2.4	·	18.4
O=C(C1CCCN(c2ncnc3c2nc2n3CCCCC2)C1)N1CCN(c2cccc(Cl)c2)CC1 (configuration not stated)	25.5	-25.5	·	0.7	-5.5
Cc1ccc(C(=O)Nc2cccc(C(F)(F)F)c2)cc1NC(=O)c1csc(-c2ccncc2)n1	84.1*	-84.1	11.6	0.8	-12.6
CCCCCCCC/C=C\CCCCCCCC(=O)NCCc1ccc(O)c(O)c1	-2.3	2.3	130.2	11.9*	1.7
N#Cc1cccc(C(=O)Nc2ccc(S(=O)(=O)Nc3nccs3)cc2)c1	-30.9	30.9	12.3	0.3	65.9*
COc1ccc(C(C)=O)cc1Cn1c(=O)cc(C)[nH]c1=O	·	·	·	-0.1	-0.8
